# Test results reported in ChEMBL document CHEMBL3734704, “Synthesis and Biological Evaluation of Novel Bouchardatine Derivatives as Potential Adipogenesis/Lipogenesis Inhibitors for Antiobesity Treatment” (J Med Chem, 2015).
# The source made the active and inactive calls. The calls are words filed in the database; no cut-off is given here.
# Assays:
# HepG2 [1] = assay: Decrease in cholesterol level in human HepG2 cells at 1 uM after 24 hrs by […] assay in presence of 0.5 mM oleic acid sodium; format: functional
# How it was run: (§1)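 HepG-2 cells seeded, then after 24 h exposed to 0.5 mM oleic acid sodium plus compound (1 µM; dose series up to 10 µM) for 24 h, DMSO vehicle. Cells lysed in 0.2% Triton X-100 for 1 h, sonicated, centrifuged. Triglyceride measured by GPO-POD kit and cholesterol by kit, both normalized to BCA protein; n = 3.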
# [2] = Decrease in triglyceride accumulation in mouse 3T3L1 cells at 10 uM for 3 days oil red O staining based microscopic analysis; format: functional, cell-based; conditions: 3T3-L1
# How it was run: (§2)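 3T3-L1 cells differentiated from 2 days post-confluence with IBMX/dexamethasone/insulin cocktail for 3 days, then insulin medium to Day 6. Compounds at 1 and 10 µM added Day 0 for 3 days. Triglyceride read on Day 6 with Oil Red O (formaldehyde fixation, 30 min stain, isopropanol extraction, OD 510 nm); n = 3.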
# 3T3-L1 [3] = assay: Inhibition of cell differentiation in mouse 3T3L1 cells assessed as delayed time point of cell contact inhibition at 0.5 uM for 9 days; format: functional
# How it was run: (§3)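 3T3-L1 preadipocytes were induced to differentiate (IBMX/dexamethasone/insulin for 3 days, then insulin) with compound added from day 0 at 0.5 or 5 µM; DMSO vehicle served as control. Cells were collected and counted every day to follow proliferation and to find when contact inhibition resumed.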
# [4] = Decrease in triglyceride level in mouse 3T3L1 cells during all developmental stages at 0.5 uM for 9 days; format: functional, cell-based; conditions: 3T3-L1
# How it was run: (§4)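 During 3T3-L1 differentiation with compound present (0.5 µM, or 5 µM for one compound), cells were collected and counted every day and triglyceride content was measured by TG assay.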
# HepG2 [5] = assay: Decrease in triglyceride level in human HepG2 cells at 1 uM after 24 hrs by GPO-POD assay in presence of 0.5 mM oleic acid sodium; format: functional; how it was run: as §1
# 3T3-L1 [6] = assay: Activation of AMPK-mediated ACC in mouse 3T3L1 cells assessed as increase in phophorylated ACC level at 0.2 mM after 24 hrs by western blot analysis; format: cell-based
# How it was run: (§5)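 3T3-L1 cells in DMEM/10% FBS at 37 °C, 5% CO2, exposed for 10 min, 2 h or 24 h alongside a DMSO vehicle. Cells were lysed in RIPA with PMSF, Na3VO4, NaF and protease inhibitors. Lysates were run on SDS-PAGE and blotted to PVDF, blocked in 5% BSA, then probed with primary antibodies for 16 h at 4 °C and an HRP secondary. Bands were normalised to GAPDH, with the 10 min DMSO group set as 100%; n = 3.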
# [7] = Downregulation of C/EBP alpha mRNA level in mouse 3T3L1 cells at 0.2 mM after 24 hrs by RT-PCR analysis; format: functional, cell-based; conditions: 3T3-L1
# [8] = Downregulation of C/EBP delta mRNA level in mouse 3T3L1 cells at 0.2 mM after 24 hrs by RT-PCR analysis; format: functional, cell-based; conditions: 3T3-L1
# [9] = Downregulation of C/EBP beta mRNA level in mouse 3T3L1 cells at 0.2 mM after 24 hrs by RT-PCR analysis; format: functional, cell-based; conditions: 3T3-L1
# 3T3-L1 [10] = assay: Effect on LKB1 expression in mouse 3T3L1 cells at 0.2 mM after 10 mins, 2 and 24 hrs by western blot analysis; format: functional, cell-based; how it was run: as §5
# [11] = Downregulation of SREBP-1c mRNA level in mouse 3T3L1 cells at 0.2 mM after 24 hrs by RT-PCR analysis; format: functional, cell-based; conditions: 3T3-L1
# [12] = Downregulation of C/EBP alpha mRNA level in mouse 3T3L1 cells at 0.2 mM after 2 hrs by RT-PCR analysis; format: functional, cell-based; conditions: 3T3-L1
# 3T3-L1 [13] = assay: Activation of AMPK-mediated ACC in mouse 3T3L1 cells assessed as increase in phophorylated ACC level at 0.2 mM after 10 mins by western blot analysis; format: cell-based; how it was run: as §5
# [14] = Downregulation of PPAR-gamma mRNA level in mouse 3T3L1 cells at 0.2 mM after 2 hrs by RT-PCR analysis; format: functional, cell-based; conditions: 3T3-L1
# 3T3-L1 [15] = assay: Activation of AMPK alpha in mouse 3T3L1 cells assessed as increase in phophorylated AMPK alpha at Thr 172 residue level at 0.2 mM after 10 mins by western blot analysis; format: cell-based; how it was run: as §5
# [16] = Downregulation of PPAR-gamma mRNA level in mouse 3T3L1 cells at 0.2 mM after 24 hrs by RT-PCR analysis; format: functional, cell-based; conditions: 3T3-L1
# 3T3-L1 [17] = assay: Activation of AMPK alpha in mouse 3T3L1 cells assessed as increase in phophorylated AMPK alpha at Thr 172 residue level at 0.2 mM after 24 hrs by western blot analysis; format: cell-based; how it was run: as §5
# 3T3-L1 [18] = assay: Inhibition of cell proliferation in mouse 3T3L1 cells at 5 uM for 9 days; format: functional, cell-based; how it was run: as §3
# 3T3-L1 [19] = assay: Inhibition of cell differentiation in mouse 3T3L1 cells assessed as delayed time point of cell contact inhibition at 5 uM for 9 days; format: functional; how it was run: as §3
# [20] = Decrease in triglyceride accumulation in mouse 3T3L1 cells at 1 uM for 3 days oil red O staining based microscopic analysis; format: functional, cell-based; conditions: 3T3-L1; how it was run: as §2
# [21] = Decrease in triglyceride level in mouse 3T3L1 cells during all developmental stages at 5 uM for 9 days; format: functional, cell-based; conditions: 3T3-L1; how it was run: as §4
smiles,measurement,setting,value
O=Cc1c(-c2nc(NCCc3ccccc3)c3ccccc3n2)[nH]c2ccccc12,inhibition (INH),HepG2 [1],> 50%
CN1CCN(c2nc(-c3[nH]c4ccccc4c3C=O)nc3ccccc23)CC1,inhibition,[2],81.6%
CN(C)CCCC/N=C/c1c(-c2nc3ccccc3c(=O)[nH]2)[nH]c2ccccc12,Time,3T3-L1 [3],6 days
same,inhibition,[4],Active
O=c1[nH]c(-c2[nH]c3ccccc3c2/C=N/CCN2CCCC2)nc2ccccc12,Time,3T3-L1 [3],6 days
same,inhibition,[4],Active
CCN(CC)CCNc1nc(-c2[nH]c3ccccc3c2C=O)nc2ccccc12,inhibition,HepG2 [5],Active
same,inhibition,[2],87.3%
same,inhibition (INH),HepG2 [1],> 50%
NC(=O)c1ncn([C@@H]2O[C@H](COP(=O)(O)O)[C@@H](O)[C@H]2O)c1N,Activity,3T3-L1 [6],Active
same,inhibition,[7],Active
same,inhibition,[8],Active
same,inhibition,[9],Active
same,Activity,3T3-L1 [10],inactive
same,inhibition,[11],Active
same,inhibition,[12],Active
same,Activity,3T3-L1 [13],Active
same,inhibition,[14],Active
same,Activity,3T3-L1 [15],Active
same,inhibition,[16],Active
same,Activity,3T3-L1 [17],Active
CCN(CC)c1nc(-c2[nH]c3ccccc3c2C=O)nc2ccccc12,inhibition,[2],82.2%
CN(C)CCNc1nc(-c2[nH]c3ccccc3c2C=O)nc2ccccc12,inhibition,HepG2 [5],Active
same,inhibition,[2],80.1%
O=Cc1c(-c2nc(NCCCN3CCOCC3)c3ccccc3n2)[nH]c2ccccc12,Time,3T3-L1 [3],6 days
same,inhibition,[4],Active
O=Cc1c(-c2nc3ccccc3c(=O)[nH]2)[nH]c2ccccc12,inhibition (INH),HepG2 [5],16.7%
same,inhibition,[2],20.1%
same,inhibition,3T3-L1 [18],Active
same,Time,3T3-L1 [19],5 days
same,inhibition,[20],14.8%
same,inhibition,[21],Active
same,inhibition (INH),HepG2 [1],24.1%
O=Cc1c(-c2nc(NCCN3CCCCC3)c3ccccc3n2)[nH]c2ccccc12,inhibition,HepG2 [5],Active
same,Time,3T3-L1 [3],6 days
same,inhibition,[2],87.2%
same,inhibition,[4],Active
same,inhibition (INH),HepG2 [1],> 50%
